≈ marks a conversion by molar mass, not a printed value. Calls of active or inactive are those of the source. The rule behind the calls is not given here. Positions of bridges follow the written chain, without caps; N, C: chain ends. Non-standard residues stand in square brackets, D forms with d. Residues, ends and D or L forms follow the SMILES beside them. *: point of attachment. X2 = OC[C@H]1O[C@@H](*)[C@@H](O)[C@@H](O)[C@@H]1O; NMeT = CN[C@H](C(=O)O)[C@@H](C)O; X1 = CCCCCCCCCCCC(O)C(O)C(=O)*; Dhb = C/C=C(\N)C(=O)O
Assays:
[1] = tested on: Bacillus subtilis; test: Antimicrobial activity against Bacillus subtilis at 10 ug by disk diffusion assay; format: functional, organism-based
In short: (§1)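 Disk diffusion on LB-agar plates; each disk carried 10 µg in 30 µL of 50% MeOH.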

[2] = tested on: Aspergillus niger; test: Antifungal activity against Aspergillus niger at 10 ug by disk diffusion assay; format: functional, organism-based
In short: (§2)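 Disk diffusion on malt agar plates; each disk carried 10 µg in 30 µL of 50% MeOH.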

[3] = tested on: Aspergillus fumigatus; test: Antifungal activity against Aspergillus fumigatus after 48 hrs; format: functional
In short: (§3)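 Broth microdilution in RPMI-1640; each well held 240 µL medium, 10 µL inoculum (prepared per NCCLS guidelines) and 50 µL of test solution in 50% MeOH. The test solution was a 2-fold series from a 92 µg/mL stock, 4.6 down to 0.14 µg per 50 µL. A drug-free well served as control. Incubation at 35 °C, 24 h for C. albicans and 48 h for A. fumigatus. Growth was read as OD595. MIC was the highest dilution well free from growth. Run in triplicate.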

[4] = tested on: Candida albicans; test: Antifungal activity against Candida albicans after 24 hrs; format: functional; in short: as §3
[5] = tested on: Ustilago maydis; test: Antifungal activity against Ustilago maydis at 10 ug by disk diffusion assay; format: functional, organism-based; details: Mycosarcoma maydis; in short: as §2
[6] = tested on: Aspergillus fumigatus; test: Antifungal activity against Aspergillus fumigatus at 10 ug by disk diffusion assay; format: functional, organism-based; in short: as §2
[7] = tested on: Fusarium sambucinum; test: Antifungal activity against Fusarium sambucinum at 10 ug by disk diffusion assay; format: functional, organism-based; in short: as §2
[8] = tested on: Candida albicans; test: Antifungal activity against Candida albicans at 10 ug by disk diffusion assay; format: functional, organism-based; in short: as §2
[9] = tested on: Penicillium sp.; test: Antifungal activity against Penicillium sp. at 10 ug by disk diffusion assay; format: functional, organism-based; in short: as §2
[10] = tested on: Escherichia coli; test: Antimicrobial activity against Escherichia coli at 10 ug by disk diffusion assay; format: functional, organism-based; in short: as §1
[11] = tested on: Streptomyces; test: Antimicrobial activity against Streptomyces versicolor at 10 ug by disk diffusion assay; format: functional, organism-based; in short: as §1
[12] = tested on: Nakaseomyces glabratus; test: Antifungal activity against Candida glabrata at 10 ug by disk diffusion assay; format: functional, organism-based; in short: as §2

## C/C=C1\NC(=O)[C@H](Cc2ccc(O)cc2)NC(=O)[C@H]([C@@H](C)O)NC(=O)[C@@H](NC(=O)[C@@H](NC(=O)C(O)C(O)CCCCCCCCCCC)[C@@H](C)O)[C@@H](C)OC(=O)[C@H](CCC(N)=O)NC(=O)[C@H]([C@@H](C)O[C@@H]2O[C@H](CO)[C@@H](O)[C@H](O)[C@@H]2O)N(C)C(=O)CNC(=O)[C@H](CCC(N)=O)NC1=O (some centres not stated) [HASSALLIDIN A] (X1-TTTY[Dhb]QG[NMeT](X2)Q; ester 2-C)
[1]
  Activity: inactive
[2]
  Activity: Active
[3]
  MIC: 4.8 µg/mL (≈ 3.47 µM)
[4]
  MIC: 4.8 µg/mL (≈ 3.47 µM)
[5]
  Activity: Active
[6]
  Activity: Active
[7]
  Activity: Active
[8]
  Activity: Active
[9]
  Activity: Active
[10]
  Activity: inactive
[11]
  Activity: inactive
[12]
  Activity: Active

Source: ChEMBL document CHEMBL1158756, “Hassallidin A, a glycosylated lipopeptide with antifungal activity from the cyanobacterium Hassallia sp” (2005)
